Bioassay records: PubChem BioAssay, Sanford-Burnham Center for Chemical Genomics
FLuc stim CS – firefly luciferase counter-screen for stimulation assays; activation factor at 10 µM; 200,000 tested, under 10 active; ATPlite luciferase biochemical, luminescence, 10 min; 0 = ATP-free wells, 1 = DMSO control; P08659;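 active means luciferase activation factor, scaled between plate controls, of at least 2 with compound at 10 µM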
Target sequence (P08659 whole entry, looked up): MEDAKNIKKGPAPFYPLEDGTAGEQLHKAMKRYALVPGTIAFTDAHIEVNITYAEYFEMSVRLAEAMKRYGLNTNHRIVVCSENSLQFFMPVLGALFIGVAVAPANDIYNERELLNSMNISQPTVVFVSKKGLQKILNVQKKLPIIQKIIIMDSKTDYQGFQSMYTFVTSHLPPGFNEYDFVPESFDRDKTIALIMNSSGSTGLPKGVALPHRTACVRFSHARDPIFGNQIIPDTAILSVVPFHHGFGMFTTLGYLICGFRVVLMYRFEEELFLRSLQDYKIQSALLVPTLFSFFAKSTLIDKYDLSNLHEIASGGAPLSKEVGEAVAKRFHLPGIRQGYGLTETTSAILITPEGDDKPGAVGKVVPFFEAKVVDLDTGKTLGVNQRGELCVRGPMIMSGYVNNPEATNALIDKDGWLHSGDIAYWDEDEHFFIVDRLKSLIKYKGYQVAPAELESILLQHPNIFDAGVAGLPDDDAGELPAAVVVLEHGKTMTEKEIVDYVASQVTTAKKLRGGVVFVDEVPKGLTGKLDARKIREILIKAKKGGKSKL
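Material: luciferase plus luciferin reagent, cell-free. Medium: PBS buffer for ATP. Also added: ATP substrate, dispensed from a 10.24 µM working solution in PBS. Doses: test compounds dosed from 2 mM stocks in 100% DMSO. Incubation: 10 min post-reagent at room temperature. Technique: light output (luminescence). Read-out basis: luminescence gain marking luciferase activators.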
TRAIL sens C8 – caspase-8 TRAIL sensitization | NB7+C8 cells + TRAIL, ATPlite viability luminescence | inhibition (viability loss, TRAIL sensitization), % at 10 µM | 1% of 360,000 active;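 active means compounds causing at least 50% loss of cell viability in the single-dose screen, relative to plate controls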
FLuc inhib CS – counter-screen for luciferase assay inhibitors: firefly luciferase inhibition; 1.5% of 200,000 active; AID 1006; P08659; inhibition, % at 10 µM; ATPLite firefly luciferase biochemical luminescence, 10 min;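 active means inhibition above about 50% when tested at 10 µM, limit read from the data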
PPC-1+TRAIL kill – PPC-1 cancer cell killing with TRAIL present; PPC-1 cells + TRAIL, ATPLite viability luminescence; cell killing (% activity), % at 4 µM or 5 µM; 0.41% of 220,000 active;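 active means cell killing above 50% in the first pass at 4 µM, then a duplicate retest at 5 µM averaging 50% or more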;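 further: plate controls were cells with TRAIL plus DMSO for no effect and medium-only wells lacking cells for full effect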
PPC-1 tox – PPC-1 cell cytotoxicity; 50% of 1,200 active; AID 1447; cytotoxicity, % at 5 µM; shares compounds with PPC-1+TRAIL kill; PPC-1 viability, ATPlite luminescence, overnight;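 active means reconfirmed compounds whose average cytotoxicity reaches 50% or more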;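 further: 0% = DMSO-treated cells and 100% = wells holding medium but no cells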
Active calls of the source: *; . = no result given. Sampled rows, rich in hits. Any-hit rate of the full collection: about 1.6%.

SMILES	FLuc stim CS	TRAIL sens C8	FLuc inhib CS	PPC-1+TRAIL kill	PPC-1 tox
COc1ccc(-c2cc(C(=O)Nc3cccc(O)c3)no2)cc1	.	72.9*	.	.	.
O=C(Nc1ccc2c(c1)OCO2)N1CCN(Cc2ccco2)CC1	0.1	72.7*	91.5*	76.3*	73.8*
CN(C(=O)COC(=O)c1ccc([N+](=O)[O-])cc1N)c1ccccc1	1	-1.3	-2.4	8.4	.
COn1c(SCc2ccccc2)nc2ccccc2c1=O	1	68.9*	-0.3	14.1	.
Cc1ccc(-n2nc3c(=O)n(CCCC(=O)N4CCC(C(N)=O)CC4)nc(C)c3c2C)cc1	.	18.8	.	.	.
CCC(=O)N(Cc1ccc(S(N)(=O)=O)cc1)C1CC(=O)N(c2ccccc2)C1=O (centres undefined)	1.1	-1.6	-9.1	5.2	.
COc1ccc(/C=C/c2nc3ccccc3n2C)cc1	0	87.9*	97.1*	93.2*	92.5*
Cc1ccc(N=Nc2c(C)[nH]n(C(N)=S)c2=O)cc1	0.7	5.2	33.1	33.1	.
COCCN(C(=O)CSc1ccc2c(c1)OCCO2)c1c(N)n(CC(C)C)c(=O)[nH]c1=O	.	3.2	.	.	.
COc1cccc(CSc2nc3ccncc3[nH]2)c1	.	85.9*	.	83.2*	80.7*
C(=N\c1nc2ccccc2n1CCN1CCCCC1)/c1cccs1	1	-7.0	-4.8	7.2	.
N#Cc1nc(NCC(F)F)nc(Nc2cc(F)cc(F)c2)n1	.	50.1*	.	.	.
CCC(=O)NC(c1cccs1)c1ccc2cccnc2c1O (centres undefined)	1	47.6	3.5	28.2	21.7
CCc1cccc(NC(=O)CCCCCC2NC(=O)NC2C)c1 (centres undefined)	1	0.9	1.9	7.9	.
O=C(COc1ccc(S(=O)(=O)NC2CCCCC2)cc1)NCC1CCCO1 (centres undefined)	1.1	-8.0	-6.0	9.3	2.3
CC(C)(C)C(=O)Nc1cccc(-c2nc3ccccc3c(=O)o2)c1	0.8	58.6*	20.0	52.1*	53.0*
CCn1c(-c2cc(-c3ccc(C)cc3)nc3ccccc23)n[nH]c1=S	0.7	6.2	32.2	18.9	.
O=S(=O)(c1cccc(-c2cn3cc(Cl)ccc3n2)c1)N1CCOCC1	1	4.8	-0.9	10.0	.
O=c1oc(/C=C/c2ccccc2)nc2sc3c(c12)CCC3	0.6	7.8	42.0	8.0	-0.9
O=C(c1ncc[nH]1)c1ccccc1C(=O)N1CCOCC1	1	-14.6	-0.9	6.2	5.3
CCCc1ccc(NC(=O)C2CCN(c3cnccn3)CC2)cc1	.	2.3	.	.	.
Clc1ccccc1CSc1ncccn1	1.1	-0.9	-7.3	12.9	16.9
C[n+]1c(-c2ccccc2)cc2c(=Cc3ccccc3)c3ccccc3n21	.	81.2*	.	.	.
CN(C)c1ccc(-c2nc3ccccc3n2C)cc1	0	81.6*	95.9*	88.0*	88.5*
O=C(Nc1ccc2c(c1)OCO2)c1ccc(Cl)cc1Cl	.	71.1*	.	.	.
SMILES	FLuc stim CS	TRAIL sens C8	FLuc inhib CS	PPC-1+TRAIL kill	PPC-1 tox
CCc1c(C)c(C#N)c2nc3ccccc3n2c1-n1nc(C)cc1C	1	-4.1	-4.1	15.1	.
CCN1C=CC(=C2C(=O)c3ccccc3C2=O)C=C1	0	90.6*	97.6*	96.2*	96.3*
Cc1cc(/C=N/NC(=O)c2cccs2)c(C)n1-c1ccccc1	0.1	61.4*	91.2*	68.7*	67.8*
COc1ccc(-n2c(C)cc(/C=C3/SC(=O)N(CC(=O)N4CCOCC4)C3=O)c2C)cc1	0.7	-13.6	28.4	10.8	.
COc1cc(C(=O)Nc2ccc3c(c2)OCCO3)ccc1OC(C)C	0.6	15.6	41.3	29.1	.
CCOC(=O)N1CCN(C(=O)CSCC(=O)Nc2nc(-c3ccc(OC)cc3)cs2)CC1	1	0.0	-2.5	12.5	.
Clc1ccccc1CSc1nc2ccncc2[nH]1	0.1	76.2*	90.4*	74.7*	75.6*
O=C(O)c1cccc(-c2ccc(/C=N/n3cnc4sc5c(c4c3=O)CCCC5)o2)c1	.	.	.	6.6	.
Cc1cc(/C=C2/SC(=O)N(CC(=O)N3CCOCC3)C2=O)c(C)n1-c1ccccc1F	0.1	3.4	86.7*	52.7*	.
CN(Cc1ccccc1)C(=O)[C@@H]1CCCN1C(=O)[C@@H]1CCCN1C(=O)c1cccc(Cl)c1	.	-5.7	.	.	.
CC(=O)NC(c1ccc(F)c(F)c1)c1nc(-c2cc3ccccc3o2)cs1 (centres undefined)	.	-14.4	.	.	.
CCCn1nc(NC(=O)c2ccco2)c2cc3ccc(C)cc3nc21	1	-10.1	-1.3	-0.7	6.7
COCCNc1c(-c2ccc(OC)c(OC)c2)nc2ccc(Cl)cn12	0.9	22.6	6.8	.	.
